SENP8 block-1 = blocks the human protease SENP8; Q96LD8; purified SENP8, Z-RLRGG-aminoluciferin cleavage, luminescence; inhibition, % at 10 µM; 1.2% of 330,000 active; in the data active means inhibition above about 50%
SENP1 FRET inh = inhibitors of human SENP1 SUMO protease catalytic domain. recombinant SENP1 catalytic domain, CyPet-SUMO1-YPet FRET cleavage. Q9P0U3. 0.21% of 360,000 active. inhibition, % at 10 µM;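 active means inhibition at least 30% at 10 µM, raw YFP signal under a set limit, fluorescence ratio 0.5 to 1.5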;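 further: 0% = enzyme with DMSO and 100% = no enzyme wells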
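System: Recombinant human SENP1 catalytic domain, His6-tagged | Incubation: Enzyme reaction for 50 min at room temperature, dark | Medium: Tris pH 8 with BME, BSA, NP40 and catalase | Also added: 25 nM SUMO1 FRET substrate | Compound: 10 µM single point, 0.5% DMSO | Measured by: FRET fluorescence in CFP and YFP emission channels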
SENP6 block = blocks the human protease SENP6. Q9GZR1. Recombinant SENP6 catalytic domain, aminoluciferin luminescence. 1.8% of 330,000 active. inhibition, % at 10 µM;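 active means inhibition above about 50% at the single tested dose, limit read from the data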;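 further: plate controls were DMSO wells with enzyme for no effect and DMSO wells lacking enzyme for full effect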
SENP8 block-2 = SENP8 (human) protease inhibition | Q96LD8 | recombinant SENP8, Nedd8 substrate fluorescence | inhibition, % at 20 µM | 0.64% of 360,000 active; in the data active means inhibition mostly above about 40%, no sharp cut-off; inactive means mostly below about 27%
SENP7 block = SENP7 protease inhibition; recombinant SENP7, Z-RLRGG-aminoluciferin luminescence, 40 min; inhibition, % at 5 µM; 1.5% of 330,000 active;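 active means inhibition above about 50% at the single test dose, limit read from the data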;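 further: plate controls were DMSO with enzyme for no effect and no enzyme buffer wells for full effect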
Target sequence (Q9BQF6 706-1050 limits assumed): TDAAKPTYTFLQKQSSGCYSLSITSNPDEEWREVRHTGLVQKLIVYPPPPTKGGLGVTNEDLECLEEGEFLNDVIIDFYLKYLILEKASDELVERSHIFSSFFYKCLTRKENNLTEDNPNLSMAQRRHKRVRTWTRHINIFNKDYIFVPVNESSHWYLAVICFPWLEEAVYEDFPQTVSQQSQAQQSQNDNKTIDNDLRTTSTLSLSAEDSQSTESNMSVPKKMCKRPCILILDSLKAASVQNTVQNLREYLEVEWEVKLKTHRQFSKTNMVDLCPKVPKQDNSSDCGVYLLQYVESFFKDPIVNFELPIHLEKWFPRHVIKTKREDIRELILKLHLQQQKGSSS
Platelet DG rel = platelet dense granule release activity. AID 1663. human platelet-rich plasma, SFLLRN dense granule ATP release, luminescence. 0.22% of 300,000 active. inhibition, %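 (compounds screened at 7.5 µM in platelet-rich plasma)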;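 active means mean replicate score, as percent of positive control, at or above 50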
SENP8 confirm = confirmation of human SENP8 protease inhibitors. shares compounds with SENP7 block. Recombinant SENP8, Z-RLRGG-aminoluciferin luminescence, 60 min. inhibition, % at 12.5 µM. 40% of 6,200 active;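 active means mean inhibition across replicates above about 50%, limit read from the data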
SENP6 confirm = confirmation of human SENP6 protease inhibitors; shares compounds with SENP7 block; recombinant SENP6, Z-RLRGG-aminoluciferin luminescence; inhibition, % at 12.5 µM; 58% of 6,200 active; AID 488915
SENP7 conf = confirmation of human SENP7 protease inhibitors; recombinant SENP7, Z-RLRGG-aminoluciferin luminescence, 40 min; shares compounds with SENP7 block; 69% of 6,200 active; inhibition, % at 12.5 µM
Casp3 SENP sel = inhibits human caspase-3 in SENP selectivity test; 60% of 6,200 active; AID 488918; purified caspase-3, Z-DEVD-aminoluciferin luminescence, 60 min; shares compounds with SENP7 block; inhibition, % at 12.5 µM;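 active means mean inhibition above about 50%, limit read from the data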;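 further: plate controls were enzyme with DMSO for no effect and wells without caspase-3 for full effect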
Luc interf = luminescence interference (SENP counter-screen); inhibition, % at 12.5 µM; shares compounds with SENP7 block; Pre-incubated SENP8/Z-RLRGG-aminoluciferin, luciferase luminescence interference; 39% of 6,200 active;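 active means mean inhibition above about 50% when retested at one dose, limit read from the data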;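 further: plate controls were DMSO wells with completed reaction for no effect and substrate without enzyme for full effect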
The depositor's hits bear a star; . = not tested or not shown. In the library only some 2.6% were active in any assay of this set; here they are far more common.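 How the source made its calls, unless noted: active means mean inhibition above about 50% in the one-dose retest (limit read from the data); inactive means the rest.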

SMILES	SENP8 block-1	SENP1 FRET inh	SENP6 block	SENP8 block-2	SENP7 block	Platelet DG rel	SENP8 confirm	SENP6 confirm	SENP7 conf	Casp3 SENP sel	Luc interf
O=C(O)c1cccc(NC(=O)c2ccccc2)c1	.	-2	.	12	.	.	.	.	.	.	.
CCS(=O)(=O)N1CCN(c2cnn(-c3ccccc3)c(=O)c2Cl)CC1	-4	3	6	10	-1	-2	.	.	.	.	.
Cc1nc(NS(=O)(=O)c2ccccc2)sc1NC(=O)OC(C)C	1	2	-4	6	98*	6	-7	0	-3	-3	-2
COc1ccc(C(=O)/C=C/Nc2cccc(O)c2)cc1	88*	-37	93*	-159	85*	55*	96*	97*	102*	91*	91*
Nc1ccc2c(c1)C/C(=C/c1ccco1)C2=O	-3	-28	-40	-387	-8	3	.	.	.	.	.
CCOC(=O)c1ccc(OCc2nc(-c3cccs3)no2)cc1	19	1	35	17	4	-1	.	.	.	.	.
O=C(Nc1ccc(N2CCCC2)c(Cl)c1)c1ccc([N+](=O)[O-])cc1	-7	2	-18	30	-16	0	.	.	.	.	.
Nc1ccc2nc(-c3cccs3)[nH]c2c1	20	-33	39	-313	0	2	.	.	.	.	.
COc1nc(SCC(=O)Nc2ccccc2Cl)nc(N(C)C)n1	-3	0	85*	11	2	-13	12	8	3	7	13
O=[N+]([O-])c1ccc(/C=N/Nc2ccccn2)cc1	-18	22	-12	30	15	1	.	.	.	.	.
Oc1cccc(/C=C/c2ccc3cccc(O)c3n2)c1	94*	0	94*	-44	96*	25	97*	98*	102*	92*	97*
COc1ccc(NC(=O)c2ccc(N3CCCC3=O)cc2)cc1Cl	-8	0	24	5	54*	.	-6	-1	4	6	0
CCn1c(SCc2ccccc2Cl)nc2ccccc21	17	1	59*	32	17	1	42	44	71*	27	20
Cc1ccc(-c2nc3ccccc3nc2NN)cc1	85*	-1	91*	-312	79*	0	20	67*	92*	74*	31
COc1ccc(Cl)cc1NC(=O)Nc1ccccc1C(N)=O	-6	1	-8	-61	3	5	.	.	.	.	.
COc1cccc(C(=O)/C=C/Nc2cc(C)ccc2O)c1	84*	-30	92*	-15	101*	13	5	92*	99*	72*	87*
CSc1ccc(C2N=C(c3ccccc3)NO2)cc1 (stereo not given)	45	1	61*	-100	11	5	20	7	34	11	18
O=C(O)c1ccccc1Nc1ccccc1	-1	0	-10	-2	-10	.	.	.	.	.	.
CC(=O)Nc1cccc(NC(=O)CSc2nc(=O)n(CCCN3CCOCC3)c3c2CCC3)c1	-3	1	2	15	-16	-1	.	.	.	.	.
CCCNC(=O)c1cc2c(c(-c3cccc(-c4ccc(F)cc4)c3)n1)[C@H](CCO)N(S(=O)C(C)(C)C)C2 (stereo not given in full)	.	1	.	9	.	.	.	.	.	.	.
Cc1cnc(NC(=O)C2COc3ccccc3O2)s1 (stereo not given)	52*	-3	58*	6	65*	-4	69*	68*	89*	79*	73*
O=C(c1ccccc1)N1CCN(C(=O)c2cccnc2)CC1	9	1	2	8	-4	3	.	.	.	.	.
COc1ccccc1N1CCN(/N=C/c2cc(OC)c(O)c(OC)c2)CC1	-3	3	-10	14	-6	-19	.	.	.	.	.
Cc1nc2cc(NC(=O)Nc3cccc([N+](=O)[O-])c3)ccc2n1C	32	1	73*	16	66*	5	34	54*	92*	76*	9

Source: PubChem BioAssay (several laboratories)
